Screens (PubChem BioAssay)
An excerpt weighted towards active compounds, which were near 2.3% of everything screened.
ATG4B inh: ATG4B (human) cysteine protease inhibition | Q9Y4P1 | inhibition, % at 8.33 µM | hit rate 0.51% among 340,000 | AID 504462 | ATG4B cleavage of LC3-PLA2, NBD-HPC fluorescence, 1 h; in the data active = inhibition above about 40%
Target sequence (Q9Y4P1 whole entry, looked up): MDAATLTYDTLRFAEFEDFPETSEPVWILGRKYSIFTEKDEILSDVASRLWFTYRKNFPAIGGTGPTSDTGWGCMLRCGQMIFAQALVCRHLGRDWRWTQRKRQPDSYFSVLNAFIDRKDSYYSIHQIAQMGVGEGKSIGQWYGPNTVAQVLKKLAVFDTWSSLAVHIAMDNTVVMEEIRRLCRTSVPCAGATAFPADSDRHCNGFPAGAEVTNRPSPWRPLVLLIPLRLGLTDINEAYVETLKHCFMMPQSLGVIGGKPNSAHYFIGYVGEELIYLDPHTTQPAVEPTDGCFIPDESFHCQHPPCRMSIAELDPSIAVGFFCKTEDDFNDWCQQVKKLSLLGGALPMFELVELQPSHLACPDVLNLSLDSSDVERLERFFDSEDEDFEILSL
MT1-MMP act inh: inhibitors of human MT1-MMP activation. AID 651647. GFP/RFP ratio change, % at 20 µM. hit rate 0.061% among 360,000. HT1080 RFP-PRO-GFP cells, GFP/RFP ratio fluorescence, overnight; percent of plate control window, DMSO zero. P50281;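 active = GFP/RFP ratio change of at least 30% with cell ATP level not reduced by more than half and red fluorescence within 50% of control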
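Assay system: HT1080 cells carrying an RFP-PRO-GFP reporter | Dosing: Single dose of 20 µM compound, 1% DMSO final | Incubation: Cells overnight before dosing, compound overnight, 37 °C, 5% CO2 | Evaluation: GFP/RFP fluorescence ratio | Control set: DMSO and RFP-L50D-GFP cell wells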
MPTP block: inhibitors of mitochondrial permeability transition pore; inhibition, % at 10 µM; hit rate 1.4% among 360,000; AID 602449; isolated mouse mitochondria, Ca2+ swelling absorbance, 30 min;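 active = inhibition of 50% or more, scaled per plate between neutral and stimulator controls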
SKN-1 block: inhibitors of C. elegans SKN-1 | inhibition, % at 21.8 µM | hit rate 0.49% among 360,000 | C. elegans VP596 Pgst-4::GFP/RFP ratio, acrylamide-induced, 24 h;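 active = interference check ratio from 0.5 to 1.5 plus GFP to RFP signal ratio inhibition reaching or exceeding a fixed threshold, cut at about 30% in these data, passing the limit was not always enough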
Hits are given with their value; . = inactive; / = not tested or not shown.

SMILES	ATG4B inh	MT1-MMP act inh	MPTP block	SKN-1 block
O=C(Nc1ccc([N+](=O)[O-])cc1)c1ccccc1	.	.	.	37
Cc1ccc(C)c(NC(=O)/C(C#N)=C/c2ccc[nH]2)c1	.	.	.	37
O=C(COC(=O)CCCN=C1NS(=O)(=O)c2ccccc21)NC(=O)NC1CCCC1	.	.	.	.
Cc1cccc(C#Cc2ccccc2)n1	.	.	.	46
OCc1nc2ccccc2n1Cc1ccc(Cl)cc1	.	.	.	.
N#Cc1c(N)[nH]c(=S)c(C#N)c1-c1ccccc1	.	.	.	.
CCc1nc(NCCC(C)C)c(C#N)c2c1CCCC2	.	.	.	43
CC1CCN(S(=O)(=O)c2ccc(C(=O)Nc3ncccc3O)cc2)CC1	.	.	.	.
O=C(NCCc1ccccc1)c1nccc2ccccc12	.	.	.	.
COc1cc(C(=O)N2CCCCC2c2cc(C(=O)Nc3ccccc3)no2)cc(OC)c1C (stereo not drawn)	/	.	.	.
Cc1cc(NS(=O)(=O)c2ccc(NC(=O)c3cc(-c4cccnc4)nc4ccc(Cl)cc34)cc2)no1	.	.	.	37
Cc1c(NC(=O)/C(C#N)=C/c2ccc(-c3ccc(Cl)c(Cl)c3)o2)c(=O)n(-c2ccccc2)n1C	.	.	.	46
O=C(c1ccc(-c2ccccc2)cc1)N1CCN(c2nc3ccccc3o2)CC1	.	.	.	.
Cn1ncc2c(NCCc3ccccc3)nc(Cl)nc21	.	.	.	35
CCn1c(COc2ccc(Cl)cc2)nnc1SCC(=O)Nc1ccc2c(c1)OCCO2	.	.	.	.
COC(=O)C1=C(C)N=c2s/c(=C/c3cccs3)c(=O)n2C1c1cccs1 (stereo not drawn)	.	.	.	39
Clc1ccc(-c2cn3cccnc3n2)cc1	.	.	.	.
N#C/C(=C\c1cccn1S(=O)(=O)c1cccc([N+](=O)[O-])c1)S(=O)(=O)c1ccc(F)cc1	/	.	.	.
Cc1ccc2c(c1)c(C)c(C)n2CC(O)CN1CCOCC1 (stereo not drawn)	.	.	.	39
C[C@@H]1COc2cc(N3CC[C@H](O)C3)ccc2S(=O)(=O)N1	/	.	.	.
CCN(CC(=O)Nc1ccccc1C(F)(F)F)C(=O)C1CC(=O)N(Cc2ccccc2)C1 (stereo not drawn)	.	.	.	35
Nc1cc2nsnc2cc1Br	65	.	.	.
CC(C)CC(C(=O)Oc1ccc2c3c(c(=O)oc2c1)CCC3)N1C(=O)c2ccccc2C1=O (stereo not drawn)	.	.	.	35
CN1CCN(/N=C/c2ccc(OCc3ccccc3)cc2)CC1	.	.	.	50
COc1ccc(C(=O)N2CCC(C)(C(=O)O)C2)c(OC)c1 (stereo not drawn)	/	.	.	.
SMILES	ATG4B inh	MT1-MMP act inh	MPTP block	SKN-1 block
O=[N+]([O-])c1ccc2nc(-c3ccccc3[N+](=O)[O-])[nH]c2c1	.	.	.	.
CCOC(=O)Nc1nc(C)c(C(=O)c2ccc(Cl)cc2)s1	.	/	.	.
S=C(Nc1ccccc1Cl)N(CCN1CCCCC1)Cc1ccco1	.	.	.	.
CCOC(=O)Nc1nc(-c2ccc(Cl)cc2Cl)cs1	.	.	.	57
Cc1ccc(/C(N)=N/OC(=O)c2ccco2)cc1	.	.	.	85
O=S(=O)(c1cccc2c(S(=O)(=O)N3CCCC3)cccc12)N1CCCC1	.	.	.	36
CC(C)Cn1c(N)c(C(=O)CSc2nnnn2C)c(=O)n(C)c1=O	.	.	.	43
COc1ccc(C(=O)N2CCN(Cc3nc(CC4CC4)no3)CC2)cc1	.	.	.	.
CC(=O)c1c(C)[nH]c(C(=O)OCC(=O)NCc2ccc(Cl)cc2)c1C	.	.	.	.
Clc1ccc(-c2cn3cccnc3n2)cc1Cl	.	.	.	42
COc1ccccc1C(=O)NC(CCSC)C(=O)OC(C)C(=O)NC1CC1 (stereo not drawn)	.	.	.	.
COc1ccc(NC(=O)C2CCN(S(=O)(=O)c3ccc(N4CCCC4=O)cc3)CC2)c(OC)c1	.	.	.	.
CN(C)c1ccc(N=Nc2ccc(C(=O)O)cc2)cc1	.	.	.	41
CCCN1C(=O)/C(=C/c2ccc(C)o2)SC1=Nc1ccc(OCC)cc1	.	/	.	.
Cc1cc(OCCCCN2C(=O)NC(C)(C)C2=O)cc(C)c1Cl	.	.	.	39
CSc1ccccc1NC(=S)Nc1ccc(S(N)(=O)=O)cc1	.	.	.	.
COc1ccc(/C(N)=N/OC(=O)c2ccco2)cc1	.	.	.	51
O=[N+]([O-])c1ccc(Nc2ccc(Cl)cc2)nc1	.	.	.	39
O=C(N/C(=C\c1ccccc1)C(=O)N1CCOCC1)c1ccccc1Cl	.	.	.	.
CN(CC(=O)Nc1ccc(F)cc1)CC(=O)N1CCCCCC1	.	.	.	.
Cc1ccc(C(O)(C(=O)NNc2ccccn2)c2ccc(C)cc2)cc1	.	.	.	.
c1ccc(-n2nc3c(ccc4cnnc43)[nH]2)cc1	.	.	.	31
Fc1ccc(-c2nc(-c3cnccn3)no2)c(Cl)c1	.	.	.	38
CCOC(=O)C1CCCN(c2nc3c(C)cccn3c(=O)c2/C=C(\C#N)C(=O)NCc2ccco2)C1 (stereo not drawn)	.	.	.	.
Oc1ccc(N=Nc2ccc3ccccc3c2)cc1	.	.	.	46
SMILES	ATG4B inh	MT1-MMP act inh	MPTP block	SKN-1 block
CCOc1cc(C(=O)Nc2ccc(N3CCOCC3)cc2)cc(Br)c1OC	.	.	.	.
Cc1csc2nc(CNS(=O)(=O)c3ccc4c(c3)CCCC4)cn12	.	.	.	36
COc1cccc(-c2cccc(NC(=O)C3CCN(CC4CCOC4)CC3)c2)c1 (stereo not drawn)	.	.	.	46
Cc1ccc(/C=C2/Sc3ccccc3N(CC(=O)NCC3CCCO3)C2=O)cc1 (stereo not drawn)	.	.	.	.
Nc1ccc(C#Cc2ccccc2)cc1	.	.	.	.
O=C(/C=C\Nc1ccccn1)c1ccccc1	.	.	.	61
Cc1nn(-c2ccc(C(=O)O)cc2)c2c1C(=O)CC(C)(C)C2	.	.	.	.
CC(C)C(c1nnnn1Cc1ccco1)N1CCN(C2CCCC2)CC1 (stereo not drawn)	.	.	.	51
Cc1c(N=C2N=C(NC(=O)c3cccs3)c3ccccc32)c(=O)n(-c2ccccc2)n1C	.	.	.	39
CC(Oc1ccc(Br)cc1)C(=O)Nc1ccncc1 (stereo not drawn)	.	.	.	.
COc1ccc(/C=C/C(=O)Nc2ccc(C(N)=O)cc2)cc1OC	.	.	.	.
